Measured values taken from ChEMBL document CHEMBL1145090, “In vitro analysis of stable, receptor-selective neurotensin[8-13] analogues” (J Med Chem, 2003).
Numbered stars: 1 amine (or outer) side, 2 acyl side, 3 side chain; on linkers, the order of the positions; unused ones are H or OH. Square brackets hold non-standard residues; d marks the D form. Peptide text beside a SMILES is read from it. X7 = CCNC(=N)NCCC[C@H](N)C(=O)/N=C(/N)NCCC[C@H](N[*:1])C(=O)[*:2]; X9 = NC1=NCCN1CCC[C@H](N[*:1])C(=O)[*:2]; Tle = CC(C)(C)[C@H](N)C(=O)O; hLys = NCCCCC[C@H](N)C(=O)O

Legend:
[1] = target: Neurotensin receptor type 2 (Homo sapiens, UniProt O95665); experiment: Evaluated for binding affinity by inhibiting binding of [125I]Tyr(3)-NT to human Neurotensin receptor 2
[2] = Plasma half life in rat serum; type: ADME, organism-based
Sortilin = target: T1, Sortilin (Homo sapiens, UniProt Q99523); experiment: Evaluated for binding affinity by inhibiting binding of [125I]Tyr(3)-NT to human Neurotensin receptor 3
T1 sequence (Q99523 whole entry): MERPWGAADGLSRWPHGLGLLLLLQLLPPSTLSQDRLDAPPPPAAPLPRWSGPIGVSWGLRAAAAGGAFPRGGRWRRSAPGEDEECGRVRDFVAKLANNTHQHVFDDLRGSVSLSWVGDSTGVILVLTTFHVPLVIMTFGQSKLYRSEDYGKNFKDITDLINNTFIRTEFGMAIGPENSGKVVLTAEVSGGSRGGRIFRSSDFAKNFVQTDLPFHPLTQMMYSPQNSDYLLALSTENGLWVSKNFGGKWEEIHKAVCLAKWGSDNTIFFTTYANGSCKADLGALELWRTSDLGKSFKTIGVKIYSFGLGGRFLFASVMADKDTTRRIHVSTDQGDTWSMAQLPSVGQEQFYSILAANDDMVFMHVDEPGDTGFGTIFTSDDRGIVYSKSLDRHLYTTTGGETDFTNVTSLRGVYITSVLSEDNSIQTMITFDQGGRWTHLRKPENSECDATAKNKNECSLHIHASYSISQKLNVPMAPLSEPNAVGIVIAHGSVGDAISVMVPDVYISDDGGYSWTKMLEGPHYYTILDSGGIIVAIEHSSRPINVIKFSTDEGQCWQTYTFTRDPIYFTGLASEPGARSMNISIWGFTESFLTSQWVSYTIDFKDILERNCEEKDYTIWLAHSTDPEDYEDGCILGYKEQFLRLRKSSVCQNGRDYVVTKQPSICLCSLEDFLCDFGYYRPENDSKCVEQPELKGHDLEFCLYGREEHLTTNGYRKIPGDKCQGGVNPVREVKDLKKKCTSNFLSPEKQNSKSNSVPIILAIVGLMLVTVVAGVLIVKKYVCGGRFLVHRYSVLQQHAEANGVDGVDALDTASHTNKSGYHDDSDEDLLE
How it was run: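 Whole cells (2 × 10^5) transiently expressing human NTR-3, ~60 h post-transfection. Equilibrated 10 min in Earle's Tris-HEPES pH 7.5 with 0.1% glucose and 0.1% BSA, then incubated 30 min at 37 °C with 0.4 nM 125I-Tyr(3)-NT, 0.8 mM 1,10-phenanthroline and increasing peptide. Washed, lysed in 0.1 N NaOH, gamma-counted. Nonspecific binding with 1 µM NT. IC50 taken.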

[3] = target: Neurotensin receptor type 1 (Homo sapiens, UniProt P30989); experiment: Evaluated for binding affinity by inhibiting binding of [125I]-Tyr(3)-NT to human Neurotensin receptor 1
Neurotensin receptor type 1, sequence (P30989 whole entry): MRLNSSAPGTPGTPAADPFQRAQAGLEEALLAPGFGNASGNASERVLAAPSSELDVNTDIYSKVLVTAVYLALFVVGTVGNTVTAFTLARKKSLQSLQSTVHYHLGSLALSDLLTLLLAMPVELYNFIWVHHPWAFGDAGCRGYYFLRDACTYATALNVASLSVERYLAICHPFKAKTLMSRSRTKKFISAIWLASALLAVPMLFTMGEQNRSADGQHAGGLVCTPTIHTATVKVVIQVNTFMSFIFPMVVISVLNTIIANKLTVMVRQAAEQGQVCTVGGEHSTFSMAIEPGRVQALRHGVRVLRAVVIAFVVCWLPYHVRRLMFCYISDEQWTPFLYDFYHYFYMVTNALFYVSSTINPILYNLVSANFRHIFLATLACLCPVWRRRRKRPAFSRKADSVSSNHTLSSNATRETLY

Neurotensin receptor type 2, sequence (O95665 whole entry): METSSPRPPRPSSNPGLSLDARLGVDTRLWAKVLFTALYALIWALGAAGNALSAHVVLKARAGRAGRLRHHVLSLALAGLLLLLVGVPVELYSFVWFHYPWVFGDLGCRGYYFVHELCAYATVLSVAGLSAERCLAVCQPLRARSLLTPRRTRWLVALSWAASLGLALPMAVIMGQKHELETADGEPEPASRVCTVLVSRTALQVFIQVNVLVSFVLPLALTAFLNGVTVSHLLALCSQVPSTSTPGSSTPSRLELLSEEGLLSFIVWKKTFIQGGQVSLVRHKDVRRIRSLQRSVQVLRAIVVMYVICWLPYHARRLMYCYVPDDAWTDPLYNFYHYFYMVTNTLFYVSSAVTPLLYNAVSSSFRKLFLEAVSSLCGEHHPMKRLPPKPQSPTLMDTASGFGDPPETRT

| IC50 [1] | half-life [2] | IC50 (Sortilin) | IC50 [3] | SMILES |
| --- | --- | --- | --- | --- |
| 5.1 nM |  | 480 nM |  | CC[C@H](C)[C@H](NC(=O)[C@H](Cc1ccc(O)cc1)NC(=O)[C@@H]1CCCN1C(=O)[C@@H](N)CCC/N=C(/N)NC(=O)[C@@H](N)CCCN(C)C)C(=O)N[C@@H](CC(C)C)C(=O)O |
|  | 0.525 h |  |  | CCNC(=N)NCCC[C@H](N)C(=O)N[C@@H](CCCNC(=N)N)C(=O)N1CCC[C@H]1C(=O)N[C@@H](Cc1ccc(O)cc1)C(=O)N[C@H](C(=O)N[C@@H](CC(C)C)C(=O)O)[C@@H](C)CC |
| 0.7 nM | 2.55 h | 1200 nM | 0.38 nM | CC[C@H](C)[C@H](NC(=O)[C@H](Cc1ccc(O)cc1)NC(=O)[C@@H]1CCCN1C(=O)[C@@H](N)CCC/N=C(/N)NC(=O)[C@@H](N)CCCCCN)C(=O)N[C@@H](CC(C)C)C(=O)O |
| 0.23 nM |  | 590 nM |  | CC[C@H](C)[C@H](NC(=O)[C@H](Cc1ccc(O)cc1)NC(=O)[C@@H]1CCCN1C(=O)[C@@H](N)CCC/N=C(/N)NC(=O)[C@@H](N)CCCN1CCN=C1N)C(=O)N[C@@H](CC(C)C)C(=O)O |
| 3 nM | 2.23 h | 1400 nM | 0.59 nM | CC[C@H](C)[C@H](NC(=O)[C@H](Cc1ccc(O)cc1)NC(=O)[C@@H]1CCCN1C(=O)[C@@H](N)CCCN=C(N)NC(=O)[C@@H](N)CCCN)C(=O)N[C@@H](CC(C)C)C(=O)O |
| 2.1 nM | 2.27 h | 512 nM | 0.3 nM | CC[C@H](C)[C@H](NC(=O)[C@H](Cc1ccc(O)cc1)NC(=O)[C@@H]1CCCN1C(=O)[C@@H](N)CCCN=C(N)NC(=O)[C@@H](N)CCCCN)C(=O)N[C@@H](CC(C)C)C(=O)O |
| 0.67 nM |  | 720 nM |  | CC[C@H](C)[C@H](NC(=O)[C@H](Cc1ccc(O)cc1)NC(=O)[C@@H]1CCCN1C(=O)[C@@H](N)CCCN=C(N)NC(=O)[C@@H](N)CCCN=C(N)NC)C(=O)N[C@@H](CC(C)C)C(=O)O |
| 500 nM | > 24 h | 53700 nM | 133 nM | CC(C)C[C@H](NC(=O)[C@@H](NC(=O)[C@H](Cc1c[nH]c2ccccc12)NC(=O)[C@@H]1CCCN1C(=O)[C@@H](N)CCCN=C(N)NC(=O)[C@@H](N)CCCCCN)C(C)(C)C)C(=O)O (H-R(hLys)PW[Tle]L-OH) |
| 11.1 nM |  | 4000 nM |  | CC(C)C[C@H](NC(=O)[C@@H](NC(=O)[C@H](Cc1ccc(O)cc1)NC(=O)[C@@H]1CCCN1C(=O)[C@@H](N)CCCN=C(N)NC(=O)[C@@H](N)CCCCCN)C(C)(C)C)C(=O)O (H-R(hLys)PY[Tle]L-OH) |
| 0.3 nM |  | 480 nM |  | CCNC(=N)NCCC[C@H](N)C(=O)/N=C(/N)NCCC[C@H](N)C(=O)N1CCC[C@H]1C(=O)N[C@@H](Cc1ccc(O)cc1)C(=O)N[C@H](C(=O)N[C@@H](CC(C)C)C(=O)O)[C@@H](C)CC (H-[X7]PYIL-OH) |
|  | 0.275 h |  |  | CC[C@H](C)[C@H](NC(=O)[C@H](Cc1ccc(O)cc1)NC(=O)[C@@H]1CCCN1C(=O)[C@H](CCCNC(=N)N)NC(=O)[C@@H](N)CCCN1CCN=C1N)C(=O)N[C@@H](CC(C)C)C(=O)O (H-[X9]RPYIL-OH) |

More lines, now with the values behind:

| SMILES | IC50 [1] | half-life [2] | IC50 (Sortilin) | IC50 [3] |
| --- | --- | --- | --- | --- |
| CC[C@H](C)[C@H](NC(=O)[C@H](Cc1ccc(O)cc1)NC(=O)[C@@H]1CCCN1C(=O)[C@@H](N)CCC/N=C(/N)NC(=O)[C@@H](N)CCCN=C(N)N)C(=O)N[C@@H](CC(C)C)C(=O)O | 0.9 nM | 2.9 h | 1740 nM | 0.4 nM |
| CC[C@H](C)[C@H](NC(=O)[C@H](Cc1ccc(O)cc1)NC(=O)[C@@H]1CCCN1C(=O)[C@@H](N)CCC/N=C(/N)NC(=O)[C@@H](N)CCCCN(C)C)C(=O)N[C@@H](CC(C)C)C(=O)O | 2.8 nM | 2.12 h | 1620 nM | 0.4 nM |
| CC[C@H](C)[C@H](NC(=O)[C@H](Cc1ccc(O)cc1)NC(=O)[C@@H]1CCCN1C(=O)[C@@H](N)CCCNC(=N)NC(=O)[C@@H](N)CCCCC[N+](C)(C)C)C(=O)N[C@@H](CC(C)C)C(=O)O | 3.1 nM | 1.72 h | 550 nM | 0.51 nM |
| CC[C@H](C)[C@H](NC(=O)[C@H](Cc1ccc(O)cc1)NC(=O)[C@@H]1CCCN1C(=O)[C@@H](N)CCCN=C(N)NC(=O)[C@@H](N)CCCNC)C(=O)N[C@@H](CC(C)C)C(=O)O | 3.5 nM |  | 640 nM |  |
| CC[C@H](C)[C@H](NC(=O)[C@H](Cc1ccc(O)cc1)NC(=O)[C@@H]1CCCN1C(=O)[C@@H](N)CCC/N=C(/N)NC(=O)[C@@H](N)CCCCCNC)C(=O)N[C@@H](CC(C)C)C(=O)O | 6.9 nM | 3.52 h | 400 nM | 0.52 nM |
| CC[C@H](C)[C@H](NC(=O)[C@H](Cc1ccc(O)cc1)NC(=O)[C@@H]1CCCN1C(=O)[C@@H](N)CCC/N=C(/N)NC(=O)[C@@H](N)CCCCCN(C)C)C(=O)N[C@@H](CC(C)C)C(=O)O | 3.5 nM | 2.1 h | 700 nM | 0.28 nM |
| CC[C@H](C)[C@H](NC(=O)[C@H](Cc1ccc(O)cc1)NC(=O)[C@@H]1CCCN1C(=O)[C@@H](N)CCC/N=C(/N)NC(=O)[C@@H](N)CCCCNC)C(=O)N[C@@H](CC(C)C)C(=O)O | 1.8 nM | 2.13 h | 1150 nM | 0.34 nM |
| CC[C@H](C)[C@H](NC(=O)[C@H](Cc1ccc(O)cc1)NC(=O)[C@@H]1CCCN1C(=O)[C@H](CCCNC(=N)N)NC(=O)[C@@H](N)CCCNC(=N)N)C(=O)N[C@@H](CC(C)C)C(=O)O |  | 0.0983 h |  |  |
| CC[C@H](C)[C@H](NC(=O)[C@H](Cc1ccc(O)cc1)NC(=O)[C@@H]1CCCN1C(=O)[C@H](CCCNC(=N)N)NC(=O)[C@@H](N)CCCN=C(N)NC)C(=O)N[C@@H](CC(C)C)C(=O)O |  | 0.237 h |  |  |
| CC(C)C[C@H](NC(=O)[C@@H](NC(=O)[C@H](Cc1ccc(O)cc1)NC(=O)[C@@H]1CCCN1C(=O)[C@H](CCCNC(=N)N)NC(=O)[C@@H](N)CCCCCN)C(C)(C)C)C(=O)O (H-[hLys]RPY[Tle]L-OH) |  | > 24 h |  | 5.71 nM |
